# Active and inactive are the calls of the source. No cut-off for these calls is given here.
# What was measured:
# [1] = target: CDC7/DBF4 (Cell division cycle 7-related protein kinase/Activator of S phase kinase) (Homo sapiens, UniProt O00311); experiment: Inhibition of CDC7/DBF4 (unknown origin) in presence of [gamma-33P]ATP; assay type: protein-complex assay
# [2] = target: Tyrosine-protein kinase JAK1 (Homo sapiens, UniProt P23458); experiment: Inhibition of JAK1 (unknown origin) in presence of [gamma-33P]ATP
# Tyrosine-protein kinase JAK1, sequence (P23458 whole entry): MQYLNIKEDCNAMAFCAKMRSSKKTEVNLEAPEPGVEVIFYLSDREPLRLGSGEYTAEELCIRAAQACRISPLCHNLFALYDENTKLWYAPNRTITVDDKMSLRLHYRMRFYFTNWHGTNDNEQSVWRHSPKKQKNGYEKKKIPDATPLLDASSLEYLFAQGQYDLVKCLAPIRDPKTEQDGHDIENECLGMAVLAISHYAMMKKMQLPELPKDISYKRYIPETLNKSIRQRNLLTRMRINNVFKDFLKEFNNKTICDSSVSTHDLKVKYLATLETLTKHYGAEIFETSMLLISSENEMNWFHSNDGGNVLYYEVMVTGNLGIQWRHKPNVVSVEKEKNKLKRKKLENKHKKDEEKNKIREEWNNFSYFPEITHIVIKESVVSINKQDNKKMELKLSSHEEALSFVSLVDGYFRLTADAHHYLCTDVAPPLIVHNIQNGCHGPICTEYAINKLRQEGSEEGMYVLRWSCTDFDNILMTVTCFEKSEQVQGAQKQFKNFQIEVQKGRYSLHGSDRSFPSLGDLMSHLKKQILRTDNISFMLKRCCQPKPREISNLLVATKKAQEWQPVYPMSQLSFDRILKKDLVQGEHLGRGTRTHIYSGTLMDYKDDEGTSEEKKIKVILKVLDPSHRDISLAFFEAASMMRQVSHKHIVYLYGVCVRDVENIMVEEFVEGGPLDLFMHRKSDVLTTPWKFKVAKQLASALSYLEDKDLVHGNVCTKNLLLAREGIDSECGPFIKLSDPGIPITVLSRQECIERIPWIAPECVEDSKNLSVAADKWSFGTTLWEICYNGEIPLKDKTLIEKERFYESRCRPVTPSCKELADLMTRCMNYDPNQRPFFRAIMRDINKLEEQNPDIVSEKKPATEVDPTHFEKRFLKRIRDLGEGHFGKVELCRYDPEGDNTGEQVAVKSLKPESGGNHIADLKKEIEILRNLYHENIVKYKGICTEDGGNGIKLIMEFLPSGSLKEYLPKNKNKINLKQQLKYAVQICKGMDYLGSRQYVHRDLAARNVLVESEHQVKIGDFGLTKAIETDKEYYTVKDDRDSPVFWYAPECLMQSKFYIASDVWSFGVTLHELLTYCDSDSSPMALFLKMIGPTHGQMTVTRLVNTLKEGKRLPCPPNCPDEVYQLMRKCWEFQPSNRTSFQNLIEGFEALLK
# [3] = target: MAP kinase-interacting serine/threonine-protein kinase 2 (Homo sapiens, UniProt Q9HBH9); experiment: Inhibition of MNK2 (unknown origin) in presence of [gamma-33P]ATP
# MAP kinase-interacting serine/threonine-protein kinase 2, sequence (Q9HBH9 whole entry): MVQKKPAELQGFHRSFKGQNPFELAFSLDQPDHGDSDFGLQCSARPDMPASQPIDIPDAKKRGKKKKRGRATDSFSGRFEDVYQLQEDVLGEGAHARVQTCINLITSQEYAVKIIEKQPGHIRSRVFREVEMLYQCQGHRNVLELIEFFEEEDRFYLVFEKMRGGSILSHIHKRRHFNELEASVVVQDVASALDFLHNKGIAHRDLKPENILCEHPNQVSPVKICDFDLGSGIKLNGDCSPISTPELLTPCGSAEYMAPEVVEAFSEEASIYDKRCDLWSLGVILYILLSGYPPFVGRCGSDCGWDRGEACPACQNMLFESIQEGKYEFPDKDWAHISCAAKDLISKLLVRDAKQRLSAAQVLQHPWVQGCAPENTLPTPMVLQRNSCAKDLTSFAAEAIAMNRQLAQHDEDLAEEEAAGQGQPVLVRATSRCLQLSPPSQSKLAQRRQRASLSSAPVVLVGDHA
# [4] = target: Serine/threonine-protein kinase pim-2 (Homo sapiens, UniProt Q9P1W9); experiment: Inhibition of PIM2 (unknown origin) in presence of [gamma-33P]ATP
# Serine/threonine-protein kinase pim-2, sequence (Q9P1W9 whole entry): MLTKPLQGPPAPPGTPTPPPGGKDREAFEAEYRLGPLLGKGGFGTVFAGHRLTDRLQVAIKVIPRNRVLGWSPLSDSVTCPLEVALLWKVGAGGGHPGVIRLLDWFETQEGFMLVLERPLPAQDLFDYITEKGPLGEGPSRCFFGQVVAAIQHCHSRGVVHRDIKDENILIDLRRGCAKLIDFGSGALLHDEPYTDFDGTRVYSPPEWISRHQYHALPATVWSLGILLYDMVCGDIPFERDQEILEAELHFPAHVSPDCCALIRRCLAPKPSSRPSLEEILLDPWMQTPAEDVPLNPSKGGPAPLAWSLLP
# [5] = Inhibition of SULU1 (unknown origin) in presence of [gamma-33P]ATP; design: species or system Homo sapiens
# [6] = target: Casein kinase I isoform gamma-3 (Homo sapiens) (UniProt Q9Y6M4); experiment: Inhibition of N-terminal 6His-tagged recombinant human CK1gamma3 (1 to 330 residues) expressed in baculovirus infected Sf21 cells assessed as residual activity at 0.1 uM relative to control
# [7] = target: Proto-oncogene tyrosine-protein kinase Src (Homo sapiens) (UniProt P12931); experiment: Inhibition of N-Terminal His6-tagged recombinant full-length human c-SRC expressed in Sf21 cells assessed as residual activity at 0.1 uM relative to control
# [8] = target: Rho-associated protein kinase 1 (Homo sapiens) (UniProt Q13464); experiment: Inhibition of N-terminal His6-tagged recombinant human ROCK-I (17 to 535 residues) expressed in baculovirus infected Sf21 cells assessed as residual activity at 0.1 uM relative to control
# [9] = target: Mitogen-activated protein kinase 11 (Homo sapiens) (UniProt Q15759); experiment: Inhibition of N-terminal GST fusion protein corresponding to full-length human SAPK2b expressed in E. coli assessed as residual activity at 0.1 uM relative to control
# Mitogen-activated protein kinase 11 (Homo sapiens), sequence (Q15759 whole entry, the tested form may be a part): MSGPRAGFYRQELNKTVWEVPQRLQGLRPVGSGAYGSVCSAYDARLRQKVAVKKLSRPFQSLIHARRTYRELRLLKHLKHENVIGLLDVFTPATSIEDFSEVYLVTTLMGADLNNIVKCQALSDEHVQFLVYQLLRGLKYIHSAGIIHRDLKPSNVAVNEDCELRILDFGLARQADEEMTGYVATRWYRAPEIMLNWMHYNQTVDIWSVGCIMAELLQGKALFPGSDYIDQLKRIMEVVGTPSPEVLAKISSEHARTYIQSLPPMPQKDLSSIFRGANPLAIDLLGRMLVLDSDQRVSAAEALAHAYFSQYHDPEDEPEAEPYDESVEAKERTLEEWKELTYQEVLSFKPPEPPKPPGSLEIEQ
# [10] = target: Tyrosine-protein kinase SYK (Homo sapiens, UniProt P43405); experiment: Inhibition of N-terminal His6-tagged recombinant full-length human Syk expressed in baculovirus infected Sf21 cells assessed as residual activity at 0.1 uM relative to control
# [11] = target: Serine/threonine-protein kinase ULK3 (Homo sapiens) (UniProt Q6PHR2); experiment: Inhibition of N-terminal 6His-tagged recombinant human full-length ULK3 expressed in baculovirus infected Sf21 cells assessed as residual activity at 0.1 uM relative to control
# Serine/threonine-protein kinase ULK3 (Homo sapiens), sequence (Q6PHR2 whole entry, the tested form may be a part): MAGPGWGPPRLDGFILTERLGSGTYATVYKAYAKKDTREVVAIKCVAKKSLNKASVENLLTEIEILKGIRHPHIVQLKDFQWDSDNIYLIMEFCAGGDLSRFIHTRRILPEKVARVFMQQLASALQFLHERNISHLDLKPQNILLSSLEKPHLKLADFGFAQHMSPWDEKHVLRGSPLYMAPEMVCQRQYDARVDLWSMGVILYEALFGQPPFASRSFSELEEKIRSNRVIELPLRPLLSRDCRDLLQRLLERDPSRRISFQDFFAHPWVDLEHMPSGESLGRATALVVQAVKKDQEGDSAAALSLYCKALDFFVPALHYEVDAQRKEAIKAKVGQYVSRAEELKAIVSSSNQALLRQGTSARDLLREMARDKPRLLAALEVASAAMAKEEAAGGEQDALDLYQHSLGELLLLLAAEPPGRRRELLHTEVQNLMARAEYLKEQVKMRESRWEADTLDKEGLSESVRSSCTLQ
# Activated CDC42 kinase 1 = Activated CDC42 kinase 1 (Homo sapiens, UniProt Q07912); experiment: Inhibition of N-terminal GST-tagged recombinant human ACK1 (1 to 389 residues) expressed in baculovirus infected Sf21 cells assessed as residual activity at 1 uM relative to control
# [12] = target: Calcium/calmodulin-dependent protein kinase type 1 (Homo sapiens) (UniProt Q14012); experiment: Inhibition of recombinant human CaMKI assessed as residual activity at 1 uM relative to control
# Calcium/calmodulin-dependent protein kinase type 1 (Homo sapiens), sequence (Q14012 whole entry, looked up): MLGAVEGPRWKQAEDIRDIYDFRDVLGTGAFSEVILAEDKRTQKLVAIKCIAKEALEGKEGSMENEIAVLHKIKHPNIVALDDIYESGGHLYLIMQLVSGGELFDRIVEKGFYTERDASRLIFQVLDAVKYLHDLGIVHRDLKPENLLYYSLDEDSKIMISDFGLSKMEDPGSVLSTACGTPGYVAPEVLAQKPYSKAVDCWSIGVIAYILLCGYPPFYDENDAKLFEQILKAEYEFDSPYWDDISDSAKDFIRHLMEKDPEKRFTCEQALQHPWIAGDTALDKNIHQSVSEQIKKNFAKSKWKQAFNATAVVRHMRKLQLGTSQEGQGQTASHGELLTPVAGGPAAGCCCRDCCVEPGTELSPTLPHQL
# [13] = target: Calcium/calmodulin-dependent protein kinase type II subunit delta (Homo sapiens) (UniProt Q13557); experiment: Inhibition of recombinant full length human CaMKIIdelta assessed as residual activity at 1 uM relative to control
# [14] = target: Casein kinase I isoform delta (Homo sapiens) (UniProt P48730); experiment: Inhibition of N-terminal GST-tagged recombinant human CK1delta (1 to 294 residues) expressed in E. coli assessed as residual activity at 1 uM relative to control
# [15] = target: Ephrin type-A receptor 4 (Homo sapiens) (UniProt P54764); experiment: Inhibition of N-terminal His6-tagged recombinant human EphA4 (601 to 892 residues) expressed in baculovirus infected Sf21 cells assessed as residual activity at 1 uM relative to control
# [16] = target: Ephrin type-B receptor 3 (Homo sapiens) (UniProt P54753); experiment: Inhibition of N-terminal His6-tagged recombinant human EphB3 (599 to 920 residues) expressed in baculovirus infected Sf21 cells assessed as residual activity at 1 uM relative to control
# [17] = target: Serine/threonine-protein kinase Nek3 (Homo sapiens) (UniProt P51956); experiment: Inhibition of N-terminal 6His-tagged recombinant full length human NEK3 expressed in baculovirus infected Sf21 cells assessed as residual activity at 1 uM relative to control
# Serine/threonine-protein kinase Nek3 (Homo sapiens), sequence (P51956 whole entry): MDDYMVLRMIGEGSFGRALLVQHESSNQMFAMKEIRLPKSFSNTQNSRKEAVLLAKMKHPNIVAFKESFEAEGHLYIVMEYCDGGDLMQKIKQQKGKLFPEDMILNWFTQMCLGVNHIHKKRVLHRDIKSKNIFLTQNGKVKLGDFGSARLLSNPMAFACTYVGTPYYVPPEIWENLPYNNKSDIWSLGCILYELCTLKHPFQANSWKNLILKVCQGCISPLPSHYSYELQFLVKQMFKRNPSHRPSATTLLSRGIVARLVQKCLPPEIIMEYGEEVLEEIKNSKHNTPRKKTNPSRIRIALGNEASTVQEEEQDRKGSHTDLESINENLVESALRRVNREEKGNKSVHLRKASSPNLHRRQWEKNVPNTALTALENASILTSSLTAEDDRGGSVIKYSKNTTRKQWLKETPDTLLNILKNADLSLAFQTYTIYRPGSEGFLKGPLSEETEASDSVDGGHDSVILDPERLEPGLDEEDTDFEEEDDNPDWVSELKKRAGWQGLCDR
# [18] = target: Macrophage-stimulating protein receptor (Homo sapiens) (UniProt Q04912); experiment: Inhibition of N-terminal GST-tagged recombinant human Ron (983 to end residues) expressed in baculovirus infected Sf21 cells assessed as residual activity at 1 uM relative to control
# Macrophage-stimulating protein receptor (Homo sapiens), sequence (Q04912 25-304 limits assumed): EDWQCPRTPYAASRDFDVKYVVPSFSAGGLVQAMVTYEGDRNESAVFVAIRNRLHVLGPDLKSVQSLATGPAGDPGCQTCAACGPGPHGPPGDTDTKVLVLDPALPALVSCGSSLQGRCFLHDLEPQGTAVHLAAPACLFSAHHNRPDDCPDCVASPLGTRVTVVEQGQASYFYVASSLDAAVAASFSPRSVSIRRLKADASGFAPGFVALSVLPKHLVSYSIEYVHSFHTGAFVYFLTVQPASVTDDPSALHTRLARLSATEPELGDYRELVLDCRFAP
# Macrophage-stimulating protein receptor (Homo sapiens), sequence (Q04912 310-1400 limits assumed): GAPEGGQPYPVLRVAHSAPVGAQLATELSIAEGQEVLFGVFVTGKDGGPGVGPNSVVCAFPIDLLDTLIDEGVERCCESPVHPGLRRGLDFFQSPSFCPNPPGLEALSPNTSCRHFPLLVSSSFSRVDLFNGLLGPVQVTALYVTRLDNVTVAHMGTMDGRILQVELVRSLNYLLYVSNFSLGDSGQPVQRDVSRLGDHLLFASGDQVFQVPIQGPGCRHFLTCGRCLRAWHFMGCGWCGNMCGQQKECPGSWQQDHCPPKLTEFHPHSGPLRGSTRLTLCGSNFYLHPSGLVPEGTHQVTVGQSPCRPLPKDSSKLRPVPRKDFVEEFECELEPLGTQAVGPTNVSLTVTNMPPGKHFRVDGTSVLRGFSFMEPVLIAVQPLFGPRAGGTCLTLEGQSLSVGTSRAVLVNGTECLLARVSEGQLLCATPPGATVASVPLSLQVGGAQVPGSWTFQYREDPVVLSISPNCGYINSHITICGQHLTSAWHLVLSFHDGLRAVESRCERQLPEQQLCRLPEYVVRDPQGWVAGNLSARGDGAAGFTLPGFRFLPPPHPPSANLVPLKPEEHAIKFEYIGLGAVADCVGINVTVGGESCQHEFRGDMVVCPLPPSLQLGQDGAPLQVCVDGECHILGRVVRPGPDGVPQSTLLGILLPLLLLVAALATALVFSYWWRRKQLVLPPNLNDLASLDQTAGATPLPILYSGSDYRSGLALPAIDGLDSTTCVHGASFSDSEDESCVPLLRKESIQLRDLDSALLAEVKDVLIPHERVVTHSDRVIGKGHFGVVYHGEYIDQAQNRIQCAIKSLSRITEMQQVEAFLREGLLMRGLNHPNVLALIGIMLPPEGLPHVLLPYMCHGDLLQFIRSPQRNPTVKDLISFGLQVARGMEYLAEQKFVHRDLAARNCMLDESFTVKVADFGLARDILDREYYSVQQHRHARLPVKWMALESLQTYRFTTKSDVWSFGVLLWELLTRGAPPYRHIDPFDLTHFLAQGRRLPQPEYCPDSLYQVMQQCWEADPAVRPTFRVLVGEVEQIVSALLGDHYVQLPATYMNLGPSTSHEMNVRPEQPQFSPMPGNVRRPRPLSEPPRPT
# [19] = target: Serine/threonine-protein kinase SIK1 (Homo sapiens) (UniProt P57059); experiment: Inhibition of N-terminal 6His-tagged recombinant human SIK (1 to 281 residues) expressed in baculovirus infected Sf21 cells assessed as residual activity at 1 uM relative to control
# MDA-MB-468 = experiment: Antiproliferative activity against human MDA-MB-468 cells assessed as inhibition of cell growth incubated for 72 hrs by cell-titer glo assay; assay type: functional, cell-based; details: MDA-MB-468, 72 h
# Method in brief: (§1)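 Cells seeded at 10,000–30,000/cm² (adherent) or 100,000/mL (nonadherent) in medium with 10% fetal calf serum; after 24 h, treated in duplicate with serial dilutions for 72 h. Viable cell number read by CellTiter-Glo luminescence; IC50 from sigmoidal fit; at least two independent experiments.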
# MDA-MB-231 = experiment: Antiproliferative activity against human MDA-MB-231 cells assessed as inhibition of cell growth incubated for 72 hrs by cell-titer glo assay; assay type: functional, cell-based; details: MDA-MB-231, 72 h; method in brief: as §1
# [20] = Antiproliferative activity against human NPA cells assessed as inhibition of cell growth incubated for 72 hrs by cell-titer glo assay; assay type: functional, cell-based
# Method in brief: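 Cells from ATCC or ECACC, kept in supplier-recommended medium with 1% penicillin-streptomycin at 37°C, 5% CO₂. Seeded at 10,000–30,000/cm² (adherent) or 100,000/mL (nonadherent) in medium with 10% fetal calf serum. Dosed after 24 h in duplicate with serial dilutions. Viable cells read by CellTiter-Glo 72 h later. IC50 from sigmoidal fit. At least two independent experiments.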
# [21] = AUC in Sprague-Dawley rat at 10 mg/kg, iv by LC-MS analysis; assay type: ADME, organism-based; details: in vivo
# [22] = AUC in nu/nu mouse at 10 mg/kg, po by LC-MS analysis; assay type: ADME, organism-based; details: in vivo
# [23] = Tmax in Beagle dog at 5 mg/kg, po by LC-MS analysis; assay type: ADME, organism-based, Canis lupus familiaris; details: in vivo
# U2OS = experiment: Effect on cell morphology in human U2OS cells assessed as increased number of rounded cells at 1 uM by time lapse microscopy analysis; assay type: functional, cell-based; details: time lower […], time upper 48.0 hrs, TDE = time-dependent effect
# A2780 = experiment: In vivo inhibition of PLK1 in human A2780 cells xenografted in nu/nu mouse assessed as decreased TCTP phosphorylation on Ser46 at 90 to 120 mg/kg, po administered for 6 to 12 hrs by Western blotting analysis; assay type: functional, organism-based; details: dose lower 90.0 mg/kg, dose upper […], time lower 6.0 hrs
structure (smiles),measurement,setting,value
CN1CCN(c2ccc(OC(F)(F)F)c(Nc3ncc4c(n3)-c3c(c(C(N)=O)nn3CCO)CC4)c2)CC1 [ONVANSERTIB],IC50,[1],> 10000 nM
same,IC50,[2],> 10000 nM
same,IC50,[3],> 10000 nM
same,IC50,[4],> 10000 nM
same,IC50,[5],> 10000 nM
same,Activity,[6],96%
same,Activity,[7],43%
same,Activity,[8],145%
same,Activity,[9],152%
same,Activity,[10],96%
same,Activity,[11],139%
same,Activity,Activated CDC42 kinase 1,89%
same,Activity,[12],87%
same,Activity,[13],74%
same,Activity,[14],73%
same,Activity,[15],80%
same,Activity,[16],87%
same,Activity,[17],118%
same,Activity,[18],42%
same,Activity,[19],93%
same,IC50,MDA-MB-468,83 nM
same,IC50,MDA-MB-231,172 nM
same,IC50,[20],72 nM
same,AUC,[21],13.8 µM·h
same,AUC,[22],2 µM·h
same,Tmax,[23],1.2 h
same,Activity,U2OS,Tde
same,inhibition,A2780,Active

# From ChEMBL document CHEMBL5678806, “NMS-P937, an orally available, specific small-molecule polo-like kinase 1 inhibitor with antitumor activity in solid and hematologic malignancies” (Mol Cancer Ther, 2012)
